System: MS2 coat protein
Test: apparent Kd, MS2 coat protein; higher = weaker binding; RNA-MaP array; FMN 200 µM where present
How it was run: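 The apparent Kd is the median of filtered binding-curve fits, one per cluster, to green signal normalised to red-channel RNA signal and control-cluster median Fmax. The clusters were on Illumina sequencing chips, and stalled E. coli RNA polymerase had transcribed the designs on them. Titration used SNAP-549-labelled MS2 coat protein from 0.7 or 1.5 nM, doubling to 3 µM, without and then with constant ligand, in 100 mM Tris-HCl pH 7.5, 80 mM KCl, 4 mM MgCl2, BSA, DTT, yeast tRNA and Tween-20.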

[1] = designed as: ON switch for flavin mononucleotide, no ligand
[2] = ligand present: flavin mononucleotide, designed as: ON switch for flavin mononucleotide
[3] = designed as: OFF switch for flavin mononucleotide, no ligand
[4] = ligand present: flavin mononucleotide, designed as: OFF switch for flavin mononucleotide

Sequence | apparent Kd [1] [nM] | apparent Kd [2] [nM] | apparent Kd [3] [nM] | apparent Kd [4] [nM]
AUAAAACAUGAGGAUCACCCAUGUCAACAAAGUCGAGGAUAUGGGCAAAGAAAAUAAGAACCAGAAGGCGAAUAAU | 260 | 45 | – | –
AGAUAACAUAGUUAUCCGUAACGGACAUGAGGAUCACCCAUGUAGGAUAUGUUACUCAACGAGUAACAGAAGGACAUGAGUCUU | – | – | 17.3 | 102
ACGACGAAAGUCGAACGAUGUAGCAGAAGGACAUGAGGAUCACCCAUGUCAGCUGUAACAGCCAUGUAGGAUAUGCUACAUCGA | – | – | 4.35 | 5.67
GCAGCAUAGUUUACUAACUGUUACAUGAGGAUCACCCAUGUUUAGGAUAUGGUCUGGAUUACAGGCCAGAAGGGAACAAGCUGC | – | – | 14.6 | 12.3
AAUAAACUCACAGGAUAUAGCAGAUGUCGCGUGAACUUACAGGCGACGAGGCUAGAAGGGUGACCACAUGAGGAUCACCCAUGU | 738 | 103 | – | –
GUAGCUAUCGCAGGAUAUUCAUACCGGAAACGGACAUGAGGAUCACCCAUGUGGCGAAAGCCUUGGGAGAAGGCCGAUAGCUAC | 1160 | 789 | – | –
UGUCGGAGCAGAGGAUAUUACAUGAGGAUCACCCAUGUAUGAACCAAUAGCUGGAAACAGCAUUGUAAGAAGGCUGCUCCGACA | – | – | 4.75 | 12.1
UCAUCAAAUUGAACAUGAGGAUCACCCAUGUAGGAUUAGCCACAGGAUAUCCGUGCUAGAAUGUGGGAGAAGGGUGGUCACUCC | 334 | 64.5 | – | –
AUCAGCUCGUCAGGAUAUACAUCACUGCUUCGGCAGUGUAUCUUAACAACAUGAGGAUCACCCAUGUAGAAGGGACGAGCUGAU | – | – | 17.6 | 24.5
UGUUGUAUUACAGGAUAUCUAGUAUUUUUUUUUAGAGAAGGGUAUUCACAUGAGGAUCACCCAUGUAUAUACGAGGAAGUUGUG | 67.1 | 71.1 | – | –
UGUGUGUGGCAGGAUAUGCCGGUCGUUGGACGGGUAGAAGGGUCUACAUGAGGAUCACCCAUGUGGCCGGUUGG | – | – | 18.4 | 20.2
AAUGCCAACGAAGGAUAUACAAACAUGAGGAUCACCCAUGUGUCUUUCGUGUAACUGGAAUUCGGGUAGAAGGUCGUUGACAUA | – | – | 24.2 | 23.2
GGACCGAGUGUGAGGAUAUGCUGGUCCUUGGAUCAGCAGAAGGCACAUGAGGAUCACCCAUGUGGUGUCGGUCC | – | – | 573 | 203
CAGUACUGAGGAUAUACAUGAGGAUCACCCAUGUGAAAAAGCUACGAAAGUAGCAAAUGUAGAAGGCAGUACUG | – | – | 34.3 | 254
ACCGGGUACACAGGAUAUCACGUCCUGACAUGAGGAUCACCCAUGUCGGUCUGAGAAGGGUGGUCCCGCAGCCGACUGUGAUGG | 254 | 27.3 | – | –
AGCUACGUUUCGUAGCAGCUAGGUGAGGAUAUUCAAUUUUUCACAUGAGGAUCACCCAUGUAUGAAAAGAAGGCGCCUAGAAAG | 4.45 | 4.04 | – | –
AAGAAGGCAGGAUAUACAAAAUAAAAGAAAAGAAAGAAAGAACAUGAGGAUCACCCAUGUAGAAGGGUCAAGAA | – | – | 59.3 | 66.1
UCCACUACUGAGAAGGGAUACAUAUAGUUCUAGUCAGGAUAUCGAUACAGUGCAGCAUGAGGACAUGAGGAUCACCCAUGUAUU | 22.1 | 16.2 | – | –
UGGUGAAGUGUAGGAUAUGGAGAUGGGUUUUGGCCAGAAGGACAUGAGGAUCACCCAUGUGGUAGAGGGUUGGUGGUAGCUCCU | – | – | 36.2 | 31.7
UGAUCGAGAGAUCUUAGAUUCUGGUAGGAUAUACAUUAUGUUAAAAUUACAUGAGGAUCACCCAUGUAGAAGGACUAGAGUCUA | – | – | 6.13 | 9.12
GUAGCAUACAGAGGAUAUUCAAAACCGCAAAGCGGACAUGAGGAUCACCCAUGUGGCGAAAGCCGGGAGAAGGCUGAAUGCUAC | 18.7 | 16.1 | – | –
AAGAAGGACGCAGGAUAUCCAGGACCUCCCGCAGGAGAAGGGCGAGACAUGAGGAUCACCCAUACAUGAGGAUCACCCAUGUAA | – | – | 20.4 | 22.3
GGAUGACAAAGUCAUCCUAUUCGAACAUGAGGAUCACCCAUGUAGGAUAUGCUAGUCAAAGACUAGCAGAAGGACAUGUGCCUU | – | – | 36.4 | 164
AUACAUGAGGAUCACCCAUGUAAUUAAUUAAUUAAUAAGAUCAAGGAUAUCAGCUCGAAUAGAGCUGAGAAGGUGAUCACAUGU | 240 | 266 | – | –
CAUUAAUAGUAGAAGGGUCAAGUUUUGGGUAGGGCAGGAUAUACGAACAAGAAACAUGAGGAUCACCCAUGUGUCCAUGUCAUG | – | – | 33.9 | 29.6
GGAAAUCGUGUAGGAUAUGCAUGGCGAAGCUACGCAGAAGGACAUGAGGAUCACCCAUGUUAUAGCGUCCGAGAAAGGAUGCAA | – | – | 11 | 67.4
CGAGAUACGCUCGACCGAAAGGUACAUGAGGAUCACCCAUGUAGAAGGCGAUCCGCAACUCGGAUUGAGGAUAUAUACUACACA | – | – | 31.8 | 24.4
AUCUUGUAAGGAUAUCUUACAAGUGACUUCGGUCACAGUUAAGAGAAGGUACAUGAGGAUCACCCAUGUAUAAC | – | – | 26.4 | 23

Sequence | apparent Kd [1] [nM] | apparent Kd [2] [nM] | apparent Kd [3] [nM] | apparent Kd [4] [nM]
UUGGACGUCGUAGGAUAUGUAGGAUAUUCCUACAUGAGGAUCACCCAUGUUGACAUGGUAGAAGGACAGAAGGACGAUGUCCAU | 423 | 53.4 | – | –
AGAAGGCUACAGAAGGGACACACACGGUGGGAGUCAGGAUAUGUAGAGAAAACGUUACAUGAGGAUCACCCAUGUAGACCUUCC | 73.9 | 16.8 | – | –
AUAAUUUUAUAUAUCAUUUUAAUCAGAAGGCAUAACAUGAGGAUCACCCAUGUAAAUUAUUGUUAUGAGGAUAUGAAUUGGUUA | – | – | 14.4 | 54.8
GCAUGCUAUGUCAGGAUAUACCUCUGGAUACAUAGGUAGAAGGGACAUGAGGAUCACCCAUGUCCUAAACAUGC | – | – | 12.2 | 13.4
GAACAUGAGGAUCACCCAUGUUCUCCAGAAGGCCGUACAUUUAAAAGUGGAUGGAUUAGUGUUGCGGAGGAUAUGGAGGUGCAA | 72 | 17.8 | – | –
GUUAGCGCAGGAUAUACAUGAGGAUCACCCAUGUCCUCAUGCGUUAAAGAGGUGAUCCGUAGAAGGGUGUAAAC | – | – | 180 | 250
UGUAUUAACGGAGGAUAUCGAUAUCAAACAUGAGGAUCACCCAUGUUGAGGAUCACCCAUGUCCAUGAGAAGGCUGGCGUACUU | 20.8 | 20.6 | – | –
GGGUACAUCGGAGGAUAUCAUGUAAAUACAUGAGGAUCACCCAUGUCGAUCGAGACAUCGGAGAUUGAGAAGGCCGAUGUACCG | 163 | 286 | – | –
GGACGUCUCAUUAACAUGAGGAUCACCCAUGUCAAAAGACAUGAGGAUAUGGAACCUAAUUGGUUCCAGAAGGCAUGGACGUCC | 802 | 62.6 | – | –
UGGCCCGCCGGAGGAUAUCUACUCUGUGGUGCACUGCGUUUGCAAUACAUGAGGAUCACCCAUGUAGAGAAGGCCGAGGGCACA | – | – | – | 66.9
GGCACUAUCACAGGAUAUGCUUUCCUUUGGGAAGCAGAAGGGUGUAACAUGAGGAUCACCCAUGUGGUGCCAGGGCGUGAGCCC | 114 | 10.9 | – | –
UGUAUGGACAGAGGAUAUACCGAUAGGAUCUACUAUCGAACAAUUCUCACAUGAGGAUCACCCAUGUAGAAGGCUGUCCAUACU | – | – | 16 | 29.5
GGAUGACAAAGUCAUCCUAAACGAACAUGAGGAUCACCCAUGUAGGAUAUGCUACUCAAAGAGUAGCAGAAGGACAUGUGCCUU | – | – | 37.3 | 260
AUGUAGGUAGGAUAUGCAUAGAUAUACAUUCAUGUGGAUUUACAUGAGGAUCACCCAUGUAGAAGGACCUAAAA | – | – | 34.1 | 107
AAUAAACUCACAGGAUAUAGCAUAGGCCGCGUGAACUUACAGGCGACUAUGCUAGAAGGGUGACCACAUGAGGAUCACCCAUGU | 851 | 141 | – | –
ACCUCACAUGAGGAUCACCCAUGUCAGGAUAUCUGAUGUAGUCGCGUUCCCGACGCUAAGAGAAGGGACGUUGA | – | – | 40.4 | 35.1
GUUAACGCAUGAGGAUAUGCUCACAUUUCAAGAGCAGAAGGUAUGUCUAUAGACAUGAGGAUCACCCAUGUAUUUAUCAUUGAA | 166 | 42.5 | – | –
GCUCUGUUAGGAUAUUUCGGCAUAGGUAUAACUUAAGCGUGAGAGAAGGAACAUGAGGAUCACCCAUGUUAAUC | – | – | 19.9 | 77.5
GUGCCUUGGGAGAAGGUUACUAGCAAAGCUAUUAAAGGAUAUUCAUACCGGAAACGGACAUGAGGAUCACCCAUGUGGCACAAA | 1120 | 118 | – | –
AUCGGCCCGUAGAAGGGUGACAUGAGGAUCACCCAUGUGCCGCGUGCAUUUAUGCCUCCGCGGCCACAGGAUAUACGGAGUUGA | 61 | 50 | – | –
CACGAGUGAGGAUAUAGAGAGGUGAGGCUGAAGUCGCAUAUCUAGAAGGCACAUGAGGAUCACCCAUGUCCCUC | – | – | 481 | 503
GCCAUCGCAUGAGGAUAUGCUCCGGUUUCCGGAGCAGAAGGUAUGUCAUAAGACAUGAGGAUCACCCAUGUAGUUAAGAUGGCA | 252 | 30 | – | –
CAAUUCGCACAGAAGGGUGACAUGAGGAUCACCCAUGUAGCGUGGCACUCAGGAGGAGCCACGCCACAGGAUAUGUGCGGGCAC | 33.4 | 33.8 | – | –
UUGGACGUCGUAGGAUAUGUAGGAUUUUCCUACAUGAGGAUCACCCAUGUUGACAUGGAAGAAGGACAGAAGGACGAUGUCCAU | 648 | 16.3 | – | –
GUCAGCUCGUGAGGAUAUACAACACUGCUUCGGCAGUGGAUUAAGAUCACAUGAGGAUCACCCAUGUAGAAGGCACGAGCUGAU | – | – | 16.2 | 423
GCGAUGUUAGGAUAUACAUGAGGAUCACCCAUGUUCAGACUGAGCCUAGAGCGUCUAUGUAGAAGGGACUCGCA | – | – | 27.2 | 43.1
UUCAGCUCGUGAGGAUAUACAUGUGCUGGAAACAGCACUAUUAAGAUCACAUGAGGAUCACCCAUGUAGAAGGCACGAGCUGAG | – | – | 48 | 585
